# Laboratory results: ChEMBL document CHEMBL3792377, “Synthesis and characterization of a series of chiral alkoxymethyl morpholine analogs as dopamine receptor 4 (D4R) antagonists” (Bioorg Med Chem Lett, 2016)
# Test system: Liver microsome
# Test: Drug metabolism in rat liver microsomes assessed as oxidative dealkylated metabolite formation in presence of NADPH
# Assay type: ADME
# Conditions: not given
row,Drug metabolism,SMILES
1,metabolite_detected,Fc1ccc2c(CN3CCO[C@H](COc4cccc(Cl)n4)C3)c[nH]c2c1

# Test system: not listed separately
# Test: Ratio of drug level in brain to plasma in rat at 0.25 mg/kg, iv administered through cassette dosing at 0.25 hrs
# Assay type: ADME, organism-based
# Conditions: not given
row,Kp,SMILES
1,2.23,Cn1ncc2cc(CN3CCO[C@H](COc4ccccc4)C3)ccc21
2,4.62,Clc1ccc(CN2CCO[C@H](COc3ccccc3)C2)cc1
3,7.38,COc1ccc(CN2CCO[C@H](COc3ccccc3)C2)cc1F

# Biological target: T1, D(3) dopamine receptor (Homo sapiens, UniProt P35462)
# Test: Displacement of [3H]-Spiperone from human recombinant dopamine D3 receptor expressed in CHO cells at 10 uM relative to control
# Assay type: cell-based
# Conditions: not given
# Outline: (§1)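 Off-target dopamine receptor radioligand binding (D1, D2L, D2S, D3, D5), run as a contract assay. Test compound at a single concentration of 10 µM, reported as % inhibition of specific binding, measured in duplicate.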
# T1 sequence (P35462 whole entry): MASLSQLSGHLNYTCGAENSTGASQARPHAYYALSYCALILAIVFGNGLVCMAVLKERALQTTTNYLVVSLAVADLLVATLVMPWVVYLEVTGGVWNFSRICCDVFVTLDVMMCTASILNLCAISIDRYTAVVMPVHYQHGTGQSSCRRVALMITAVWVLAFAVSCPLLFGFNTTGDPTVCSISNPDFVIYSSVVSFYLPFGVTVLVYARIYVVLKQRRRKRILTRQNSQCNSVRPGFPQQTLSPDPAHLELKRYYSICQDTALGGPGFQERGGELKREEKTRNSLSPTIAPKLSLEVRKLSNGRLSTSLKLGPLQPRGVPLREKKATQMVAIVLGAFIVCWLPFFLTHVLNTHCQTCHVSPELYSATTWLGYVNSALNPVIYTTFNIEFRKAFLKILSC
row,inhibition,SMILES
1,< 50%,COc1ccc(CN2CCO[C@H](COc3ccccc3)C2)cc1F

# Test system: Liver microsome
# Test: Metabolic stability in rat liver microsomes in absence of NADPH
# Assay type: ADME
# Conditions: not given
row,Stability,SMILES
1,Stable,Fc1ccc2c(CN3CCO[C@H](COc4cccc(Cl)n4)C3)c[nH]c2c1

# Biological target: T2, D(1B) dopamine receptor (Homo sapiens, UniProt P21918)
# Test: Displacement of [3H]-SCH-23390 from human recombinant dopamine D5 receptor expressed in CHO cells
# Assay type: cell-based
# Conditions: not given
# T2 sequence (P21918 whole entry): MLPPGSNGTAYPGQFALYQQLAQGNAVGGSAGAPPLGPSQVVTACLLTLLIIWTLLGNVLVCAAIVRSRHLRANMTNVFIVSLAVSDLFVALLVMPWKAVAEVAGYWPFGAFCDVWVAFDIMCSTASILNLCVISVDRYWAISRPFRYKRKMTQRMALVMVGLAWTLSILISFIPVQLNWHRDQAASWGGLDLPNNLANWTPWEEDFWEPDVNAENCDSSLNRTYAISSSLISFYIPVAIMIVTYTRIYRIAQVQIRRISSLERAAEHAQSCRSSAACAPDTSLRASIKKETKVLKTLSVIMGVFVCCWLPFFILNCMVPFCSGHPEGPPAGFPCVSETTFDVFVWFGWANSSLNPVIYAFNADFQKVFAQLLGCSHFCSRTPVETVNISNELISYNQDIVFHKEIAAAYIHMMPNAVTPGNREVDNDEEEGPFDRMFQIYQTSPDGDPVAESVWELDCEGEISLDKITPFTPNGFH
row,Ki,SMILES
1,> 10 µM,Fc1ccc2c(CN3CCO[C@H](COc4cccc(Cl)n4)C3)c[nH]c2c1

# Test system: Liver microsome
# Test: Metabolic stability in human liver microsomes in absence of NADPH
# Assay type: ADME
# Conditions: not given
row,Stability,SMILES
1,Stable,Fc1ccc2c(CN3CCO[C@H](COc4cccc(Cl)n4)C3)c[nH]c2c1

# Test system: not listed separately
# Test: Fraction unbound in human plasma by equilibrium dialysis method
# Assay type: ADME, cell-free
# Conditions: not given
row,Fu,SMILES
1,0.039,Cn1ncc2cc(CN3CCO[C@H](COc4ccccc4)C3)ccc21
2,0.007,Clc1ccc(CN2CCO[C@H](COc3ccccc3)C2)cc1
3,0.015,Fc1ccc2c(CN3CCO[C@H](COc4cccc(Cl)n4)C3)c[nH]c2c1
4,0.031,COc1ccc(CN2CCO[C@H](COc3ccccc3)C2)cc1F

# Biological target: T3, D(1A) dopamine receptor (Homo sapiens, UniProt P21728)
# Test: Displacement of [3H]-SCH-23390 from human recombinant dopamine D1 receptor expressed in CHO cells at 10 uM relative to control
# Assay type: cell-based
# Conditions: not given
# Outline: as §1
# T3 sequence (P21728 whole entry): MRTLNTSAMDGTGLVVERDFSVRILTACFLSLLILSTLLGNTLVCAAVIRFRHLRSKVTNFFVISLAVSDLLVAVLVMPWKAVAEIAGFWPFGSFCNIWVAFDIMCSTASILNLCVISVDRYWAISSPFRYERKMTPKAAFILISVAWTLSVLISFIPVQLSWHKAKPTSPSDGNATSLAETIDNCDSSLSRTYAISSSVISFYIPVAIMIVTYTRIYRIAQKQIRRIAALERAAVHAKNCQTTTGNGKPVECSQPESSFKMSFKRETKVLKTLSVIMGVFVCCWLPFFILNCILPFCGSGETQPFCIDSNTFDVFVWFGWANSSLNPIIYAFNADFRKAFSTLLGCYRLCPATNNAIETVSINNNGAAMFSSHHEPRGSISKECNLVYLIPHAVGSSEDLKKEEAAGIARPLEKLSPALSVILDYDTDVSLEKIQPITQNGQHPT
row,inhibition,SMILES
1,< 50%,COc1ccc(CN2CCO[C@H](COc3ccccc3)C2)cc1F

# Organism: Homo sapiens
# Test: Selectivity ratio of Ki for human recombinant dopamine D1 receptor to Ki for human recombinant dopamine D4 receptor
# Conditions: not given
row,Ratio Ki,SMILES
1,> 1000,Fc1ccc2c(CN3CCO[C@H](COc4cccc(Cl)n4)C3)c[nH]c2c1

# Biological target: T4, D(4) dopamine receptor (Homo sapiens, UniProt P21917)
# T4 sequence (P21917 whole entry): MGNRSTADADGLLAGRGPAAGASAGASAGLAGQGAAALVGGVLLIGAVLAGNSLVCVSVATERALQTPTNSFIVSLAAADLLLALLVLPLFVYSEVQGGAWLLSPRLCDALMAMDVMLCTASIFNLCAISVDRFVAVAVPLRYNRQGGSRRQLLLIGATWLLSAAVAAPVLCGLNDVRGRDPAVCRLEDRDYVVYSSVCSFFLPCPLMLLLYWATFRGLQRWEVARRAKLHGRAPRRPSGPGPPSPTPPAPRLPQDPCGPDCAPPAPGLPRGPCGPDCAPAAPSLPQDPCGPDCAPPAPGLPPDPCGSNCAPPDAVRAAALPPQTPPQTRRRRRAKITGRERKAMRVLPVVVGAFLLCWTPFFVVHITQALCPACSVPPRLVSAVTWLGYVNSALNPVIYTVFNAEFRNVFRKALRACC
# Test: Displacement of [3H]-Spiperone from human recombinant dopamine D4 receptor expressed in CHOK1 cells
# Assay type: cell-based, CHO-K1
# Conditions: not given
# Outline: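 Radioligand binding at human D4 receptor using [3H]-spiperone, run as a contract assay in duplicate. IC50 and Ki were derived from concentration–response data. Single-point values are % inhibition of specific binding at 10 µM test compound.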
IC50,Ki,SMILES
0.17 µM,0.047 µM,Cn1ncc2cc(CN3CCO[C@H](COc4ccccc4)C3)ccc21
0.15 µM,0.042 µM,Clc1ccc(CN2CCO[C@H](COc3ccccc3)C2)cc1
0.0119 µM,0.0033 µM,Fc1ccc2c(CN3CCO[C@H](COc4cccc(Cl)n4)C3)c[nH]c2c1
0.056 µM,0.0143 µM,COc1ccc(CN2CCO[C@H](COc3ccccc3)C2)cc1F

# Biological target: T5, D(2) dopamine receptor (Homo sapiens, UniProt P14416)
# Test: Displacement of [3H]-Spiperone from human recombinant dopamine D2L receptor expressed in CHO cells at 10 uM relative to control
# Assay type: cell-based
# Conditions: not given
# Outline: as §1
# T5 sequence (P14416 whole entry): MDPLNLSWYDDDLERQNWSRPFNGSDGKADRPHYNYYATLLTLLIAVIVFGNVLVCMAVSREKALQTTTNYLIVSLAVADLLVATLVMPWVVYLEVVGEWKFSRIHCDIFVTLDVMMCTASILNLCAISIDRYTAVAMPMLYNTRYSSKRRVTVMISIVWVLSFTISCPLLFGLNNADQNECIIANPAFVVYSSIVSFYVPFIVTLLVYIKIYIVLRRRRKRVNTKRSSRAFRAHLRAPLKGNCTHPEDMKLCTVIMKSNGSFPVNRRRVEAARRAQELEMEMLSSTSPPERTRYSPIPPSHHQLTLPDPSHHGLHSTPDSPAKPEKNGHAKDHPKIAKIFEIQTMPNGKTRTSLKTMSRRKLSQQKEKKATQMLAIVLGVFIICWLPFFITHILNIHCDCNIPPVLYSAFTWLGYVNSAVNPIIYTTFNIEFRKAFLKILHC
row,inhibition,SMILES
1,78%,COc1ccc(CN2CCO[C@H](COc3ccccc3)C2)cc1F

# Organism: Homo sapiens
# Test: Selectivity ratio of Ki for human recombinant dopamine D2S receptor to Ki for human recombinant dopamine D4 receptor
# Conditions: not given
row,Ratio Ki,SMILES
1,> 1000,Fc1ccc2c(CN3CCO[C@H](COc4cccc(Cl)n4)C3)c[nH]c2c1

# Biological target: T2, D(1B) dopamine receptor
# Conditions: CHO, 1 uM
row,inhibition,SMILES
1,< 10%,Fc1ccc2c(CN3CCO[C@H](COc4cccc(Cl)n4)C3)c[nH]c2c1

# Biological target: Dopamine receptors; D3 & D4 (Homo sapiens) (UniProt P35462+P21917)
# Test: Selectivity ratio of Ki for human recombinant dopamine D3 receptor to Ki for human recombinant dopamine D4 receptor
# Conditions: not given
# Sequence of Dopamine receptors; D3 & D4 (Homo sapiens) (P35462 whole entry, looked up, one chain of several): as the sequence (P35462 whole entry) above
row,Ratio Ki,SMILES
1,> 1000,Fc1ccc2c(CN3CCO[C@H](COc4cccc(Cl)n4)C3)c[nH]c2c1

# Biological target: T2, D(1B) dopamine receptor
# Test: Displacement of [3H]-SCH-23390 from human recombinant dopamine D5 receptor expressed in CHO cells at 10 uM relative to control
# Assay type: cell-based
# Conditions: not given
# Outline: as §1
row,inhibition,SMILES
1,< 50%,COc1ccc(CN2CCO[C@H](COc3ccccc3)C2)cc1F

# Organism: Homo sapiens
# Test: Selectivity ratio of Ki for human recombinant dopamine D2L receptor to Ki for human recombinant dopamine D4 receptor
# Conditions: not given
row,Ratio Ki,SMILES
1,> 1000,Fc1ccc2c(CN3CCO[C@H](COc4cccc(Cl)n4)C3)c[nH]c2c1

# Biological target: T5, D(2) dopamine receptor
# Test: Displacement of [3H]-Spiperone from human recombinant dopamine D2S receptor expressed in CHO cells
# Assay type: cell-based
# Conditions: not given
row,Ki,SMILES
1,> 10 µM,Fc1ccc2c(CN3CCO[C@H](COc4cccc(Cl)n4)C3)c[nH]c2c1

# Test system: Liver microsome
# Test: Drug metabolism in human liver microsomes assessed as (S)-2-((6-chloropyridin-2-yloxy)methyl)morpholine formation in presence of NADPH
# Assay type: ADME
# Conditions: not given
row,Drug metabolism,SMILES
1,metabolite_detected,Fc1ccc2c(CN3CCO[C@H](COc4cccc(Cl)n4)C3)c[nH]c2c1

# Biological target: T1, D(3) dopamine receptor
# Test: Displacement of [3H]-Spiperone from human recombinant dopamine D3 receptor expressed in CHO cells
# Assay type: cell-based
# Conditions: not given
row,Ki,SMILES
1,> 10 µM,Fc1ccc2c(CN3CCO[C@H](COc4cccc(Cl)n4)C3)c[nH]c2c1

# Biological target: T3, D(1A) dopamine receptor
# Conditions: CHO, 1 uM
row,inhibition,SMILES
1,< 10%,Fc1ccc2c(CN3CCO[C@H](COc4cccc(Cl)n4)C3)c[nH]c2c1

# Biological target: T1, D(3) dopamine receptor
# Conditions: CHO, 1 uM
row,inhibition,SMILES
1,< 10%,Fc1ccc2c(CN3CCO[C@H](COc4cccc(Cl)n4)C3)c[nH]c2c1

# Test system: not listed separately
# Test: Plasma concentration in rat at 0.25 mg/kg, iv administered through cassette dosing at 0.25 hrs
# Assay type: ADME, organism-based
# Conditions: not given
row,concentration at 0.25 h,SMILES
1,0.0373 µg/mL,Cn1ncc2cc(CN3CCO[C@H](COc4ccccc4)C3)ccc21
2,0.0425 µg/mL,Clc1ccc(CN2CCO[C@H](COc3ccccc3)C2)cc1
3,0.0147 µg/mL,COc1ccc(CN2CCO[C@H](COc3ccccc3)C2)cc1F

# Biological target: T5, D(2) dopamine receptor
# Conditions: CHO, 1 uM
row,inhibition,SMILES
1,< 10%,Fc1ccc2c(CN3CCO[C@H](COc4cccc(Cl)n4)C3)c[nH]c2c1

# Biological target: T5, D(2) dopamine receptor
# Test: Displacement of [3H]-Spiperone from human recombinant dopamine D2L receptor expressed in CHO cells
# Assay type: cell-based
# Conditions: not given
row,Ki,SMILES
1,> 10 µM,Fc1ccc2c(CN3CCO[C@H](COc4cccc(Cl)n4)C3)c[nH]c2c1

# Biological target: T5, D(2) dopamine receptor
# Conditions: CHO, 1 uM
# Remark: another data set of the same source
row,inhibition,SMILES
1,< 10%,Fc1ccc2c(CN3CCO[C@H](COc4cccc(Cl)n4)C3)c[nH]c2c1

# Test system: not listed separately
# Test: Drug uptake in rat brain at 0.25 mg/kg, iv administered through cassette dosing at 0.25 hrs
# Assay type: ADME, organism-based
# Conditions: read-out: Drug uptake
row,concentration at 0.25 h,SMILES
1,83.1 ng/g,Cn1ncc2cc(CN3CCO[C@H](COc4ccccc4)C3)ccc21
2,197 ng/g,Clc1ccc(CN2CCO[C@H](COc3ccccc3)C2)cc1
3,108 ng/g,COc1ccc(CN2CCO[C@H](COc3ccccc3)C2)cc1F

# Biological target: T3, D(1A) dopamine receptor
# Test: Displacement of [3H]-SCH-23390 from human recombinant dopamine D1 receptor expressed in CHO cells
# Assay type: cell-based
# Conditions: not given
row,Ki,SMILES
1,> 10 µM,Fc1ccc2c(CN3CCO[C@H](COc4cccc(Cl)n4)C3)c[nH]c2c1

# Test system: Plasma
# Test: Fraction unbound in rat plasma by equilibrium dialysis method
# Assay type: ADME, cell-free
# Conditions: not given
row,Fu,SMILES
1,0.074,Cn1ncc2cc(CN3CCO[C@H](COc4ccccc4)C3)ccc21
2,0.007,Clc1ccc(CN2CCO[C@H](COc3ccccc3)C2)cc1
3,0.016,Fc1ccc2c(CN3CCO[C@H](COc4cccc(Cl)n4)C3)c[nH]c2c1
4,0.037,COc1ccc(CN2CCO[C@H](COc3ccccc3)C2)cc1F

# Biological target: T5, D(2) dopamine receptor
# Test: Displacement of [3H]-Spiperone from human recombinant dopamine D2S receptor expressed in CHO cells at 10 uM relative to control
# Assay type: cell-based
# Conditions: not given
# Outline: as §1
row,inhibition,SMILES
1,< 50%,Fc1ccc2c(CN3CCO[C@H](COc4cccc(Cl)n4)C3)c[nH]c2c1
2,76%,COc1ccc(CN2CCO[C@H](COc3ccccc3)C2)cc1F

# Organism: Homo sapiens
# Test: Selectivity ratio of Ki for human recombinant dopamine D5 receptor to Ki for human recombinant dopamine D4 receptor
# Conditions: not given
row,Ratio Ki,SMILES
1,> 1000,Fc1ccc2c(CN3CCO[C@H](COc4cccc(Cl)n4)C3)c[nH]c2c1
